# Screens as filed in PubChem.
# Many of the other results were omitted from the sample, so hits are more common in it than they were.
# BB579 growth dn = growth inhibitors of yeast BB579 in restrictive medium, primary screen, yeast lifespan-shortening project, S. cerevisiae. OD615, 48 h. inhibition, % at 10 µM. 0.51% of 140,000 active;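 active means inhibition above a set limit, 3 SD over the mean compound inhibition, cut at about 44% in these data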
#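 Test system: S. cerevisiae DeaD strain BB579 yeast; Medium: restrictive CSMM-D medium; Compound: one dose, 10 µM compound with 0.25% DMSO; Incubation: 4 h cell preincubation, 48 h compound exposure, 30 °C humidified; Signal: OD at 615 nm; Benchmarks: amphotericin B at 10 µg/mL as positive control.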
# PostGolgi ctrl = growth inhibition of yeast control strain, primary screen, counter-screen for post-Golgi transport modulator project | efflux-deficient yeast background strain, growth absorbance A615, 16 h | inhibition, % at 10 µM | 5% of 98,000 active | AID 738, 2007
# Yeast life ext = compounds extending yeast replicative lifespan, primary screen, S. cerevisiae, OD615 | inhibition of the nicotinamide effect, % at 10 µM | S. cerevisiae growth with nicotinamide; deaD strain in restrictive glucose medium | 0.68% of 130,000 active;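 active means inhibition above a set limit, placed 3 SD over the median of all compounds, cut at about 26% in these data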
#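 Assay system: engineered S. cerevisiae DeaD replicative-lifespan strain, galactose-grown log-phase cells; Buffer or medium: CSMM-D glucose medium, restrictive; Probe or stimulus: nicotinamide 1.5 mM; Compound: single dose 10 µM compound, 0.25% DMSO; Schedule: 4 h preincubation then 48 h treatment at 30 °C; Technique: OD615 measurement.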
# PostGolgi yeast = phenotypic screen on post-Golgi transport, primary screen; 0.9% of 98,000 active; post-Golgi transport phenotypic cell assay; inhibition, % at 10 µM;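 further: yeast cells grown in 1536-well plates; yeast grown about 18 h at 30C before absorbance read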
# Numbers stand for hits; . = inactive; / = no result given. Unless noted, no stated cut-off is given here; in the data, active means inhibition above about 30%; inactive means the rest.
SMILES,BB579 growth dn,PostGolgi ctrl,Yeast life ext,PostGolgi yeast
O=C(COc1ccc(Cl)cc1Cl)OCC(=O)N1CCCc2ccccc21,.,/,.,/
CCOc1cccc(OCCCCN2CCOCC2)c1,.,.,.,.
Cc1ccc(N(Cc2ccc([N+](=O)[O-])cc2)C(=O)c2ccco2)cc1,.,34.6,.,.
O=C(Nc1nnc(C(F)(F)F)s1)c1cccnc1,.,.,.,.
CCn1c(COc2ccc3c(c2)OCO3)nnc1SCC(=O)c1ccc(Cl)cc1,.,.,.,.
CC(C)(C)S(=O)(=O)c1cnc2c(-c3ccc(Cl)cc3)cnn2c1N,.,34,.,.
CCOc1c2c(nc3ccc(Cl)cc13)CCC2,.,36,.,.
O=S(=O)(c1ccc(Cl)cc1)N1CCN(C(=S)Nc2ccc(F)c(Cl)c2)CC1,.,/,.,/
CC(C)N(Cc1nc(-c2ccccc2)no1)C(=O)c1ccc(Cl)cc1,.,.,.,.
Cc1[nH]nc(N=CC2=C(O)CC(C)(C)CC2=O)c1-c1ccc(Cl)cc1,.,.,.,79
O=C(NC(=S)Nc1cccc(Cl)c1N1CCCCC1)c1ccco1,.,37,.,.
Fc1ccc(N2CCN(Cc3nnc(-c4ccccc4)o3)CC2)cc1,.,/,.,/
O=C(c1ccccc1)c1nn(-c2ccc(Cl)cc2)c(=O)cc1C(F)(F)F,.,.,32,.
Cc1occc1C(=O)n1nnc2ccccc21,.,32,.,.
O=C(Nc1nnc(-c2ccc3c(c2)CCCC3)o1)c1ccccc1,.,.,.,100
CC(C)(C)NC(=O)c1ccc(COc2ccccc2Br)o1,.,33,.,.
CC(C)C(=O)Nc1cccc(C(=O)Nc2nccs2)c1,.,.,.,.
COc1ccc(NC(C)C(=O)Nc2ccc(C(C)(C)C)cc2)cc1Cl (configuration not stated),.,34,.,.
COc1ccc(-c2cnn3c(N)c(S(=O)(=O)c4ccccc4)cnc23)cc1,.,.,.,.
Cc1cc(Nc2ccccc2)n(-c2nc3ccccc3[nH]2)n1,.,41,.,.
Cc1cc(N2CCN(c3cccc(C)c3C)CC2)nc(-c2ccccc2)n1,67,/,/,/
COc1ccc(C(=O)n2nnc3ccccc32)cc1OC,.,/,.,/
NC(N)=N/N=C/c1ccc(OCc2ccccc2Cl)cc1,.,36,.,.
Cc1cc(C)n2nc(N)c(N=Nc3cccc(Cl)c3)c2n1,.,/,.,/
Cn1nnc2cc(C(=O)Nc3cccnc3)ccc21,.,.,.,39
SMILES,BB579 growth dn,PostGolgi ctrl,Yeast life ext,PostGolgi yeast
CCc1ccc(S(=O)(=O)c2n[nH]n3c2nc(=O)c2ccccc23)cc1,.,50,.,.
CCN(CC)S(=O)(=O)c1ccc(Cl)c(C(=O)Nc2cc(C)nn2-c2ccccc2)c1,.,/,.,/
Cc1sc2nc(CN(C(=O)c3cccs3)C3CCCC3)[nH]c(=O)c2c1C,.,34,.,.
CCOC(=O)c1cc(-c2ccccc2)nc2c1c(C)nn2-c1ccccn1,.,42,.,.
Cc1cccc(OCCNc2cc(N3CCOCC3)ccc2[N+](=O)[O-])c1,.,66,.,.
CCC(=O)Nc1ccc(S(=O)(=O)N2CCN(c3ccc(F)cc3)CC2)cc1,.,.,.,.
O=C(c1ccc(=O)n(Cc2ccc(Cl)c(Cl)c2)c1)N1CCOCC1,.,.,.,.
CCC(c1nnnn1Cc1ccc(F)cc1)N(CCCO)Cc1cc2cc3c(cc2[nH]c1=O)OCO3 (configuration not stated),.,.,.,.
O=C(Nc1nnc(-c2ccccc2)o1)c1cc(Cl)sc1Cl,.,/,.,/
O=C(CCSc1ccccc1)NCCN1CCOCC1,.,39,.,.
Cc1cc(NC(=O)c2c(F)cccc2Cl)n(-c2nc3ccccc3[nH]2)n1,.,.,.,.
O=C(CC12CCC(CC1)C2)NCc1ccc2c(c1)OCO2,.,/,/,/
COc1cccc(/C=N/n2nnc3c(cnn3-c3ccccc3)c2=O)c1,.,.,.,.
NC(=O)CSc1nnc(C2CC2)n1-c1ccccc1,.,.,.,.
N=c1c2c(ncn1Cc1ccco1)Oc1ccc3ccccc3c1C2c1ccccc1 (configuration not stated),.,/,.,/
Fc1ccc(-c2nnc(CN3CCC(c4nc5ccccc5s4)CC3)o2)cc1,.,38,.,.
ClC(Br)=C(n1cnc2ccccc21)n1cnc2ccccc21,.,.,41,.
CCSc1ccccc1C(=O)n1nnc2ccccc21,.,.,60,.
CC1=CC(C)(C)N(S(=O)(=O)c2ccc(C)cc2)c2ccc(C)cc21,.,60,.,.
CCN(C(=O)CSc1nnc(Cn2nnc3ccccc32)o1)c1nc(C)cs1,.,/,/,/
Clc1ccc(/C=C/c2nc3ccccc3[nH]2)cc1,.,.,.,.
O=C1c2oc3ccc(F)cc3c(=O)c2C(c2ccccc2)N1CC1CCCO1 (configuration not stated),.,.,.,.
Cc1cc(-n2c(C)cc(C(=O)CSc3ncnc4ccccc34)c2C)no1,.,40,.,.
CCOC(=O)/C(C#N)=C/c1cc2ccc(C)cc2nc1Cl,.,/,32,/
Cc1oc(-c2ccc3c(c2)OCCO3)cc1C(=O)O,90,/,/,/
SMILES,BB579 growth dn,PostGolgi ctrl,Yeast life ext,PostGolgi yeast
CCc1ccc(C2CC(=O)N3CN(c4ccccc4)CSC3=C2C#N)cc1 (configuration not stated),.,.,.,.
Cc1ccc(S(=O)(=O)N/N=C2/CC(c3ccccc3)Oc3ccccc32)cc1 (configuration not stated),.,33,.,.
COCCNc1cc(C)nc2c3c(C)cc(C)nc3nn12,.,.,.,47
Cc1ccc(-c2cc(C(F)F)nc(NCc3cccs3)n2)cc1,.,/,.,/
COc1ccc(S(=O)(=O)N2CCc3ccccc32)cc1C(=O)OCc1nnc(-c2ccccc2)o1,.,.,.,.
Clc1cccc(Cl)c1/C=C/c1nc2ccccc2[nH]1,.,65.9,.,.
CC1=NOC(=O)/C1=C/c1ccc(N(C)C)cc1,.,.,.,.
CC(O/N=C/c1ccc(OC(F)F)cc1)C(=O)Nc1cccc(S(=O)(=O)N2CCOCC2)c1 (configuration not stated),.,/,.,/
Cc1cc2ccccc2n1CCNC(=O)C(C)Oc1ccccc1 (configuration not stated),.,.,.,.
CCCC(=O)Nc1nc2ccc(NC(=O)c3ccc(Br)o3)cc2s1,.,41,.,.
CCC(=O)Nc1ccc(S(=O)(=O)c2ccc(NC(=O)CC)cc2)cc1,.,.,.,.
c1ccc(OCCn2cnc3ccccc32)cc1,.,34,.,.
O=C(NCC1CCCO1)C1CC(=O)N(C2CCCC2)C1 (configuration not stated),.,.,.,.
COc1ccc(/C=N/Nc2nnc(-c3ncc[nH]3)c3ccccc23)cc1,.,.,.,.
O=c1c2ccccc2nc(-c2ccco2)n1Cc1ccccc1,.,.,.,.
